Data from ChEMBL document CHEMBL1800054, “Thiazolides as novel antiviral agents. 1. Inhibition of hepatitis B virus replication” (J Med Chem, 2011).

Key:
[1] = Cytotoxicity against human HepG2(2.2.15) cells after 24 hrs by neutral red dye uptake assay; format: cell-based; settings: for CC50: hepg2 2.2.15, 24 h; for CC50 at 24 h: HepG2(2.2.15) cells
Summary of the method: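 Confluent chronically HBV-producing 2.2.15 cultures given nine consecutive daily doses of compound; neutral red dye uptake read 24 hr after the last dose.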

[2] = tested on: Hepatitis B virus; assay: Antiviral activity against Hepatitis B virus infected in human HepG2(2.2.15) cells assessed as decrease in extracellular viral DNA measured 24 hrs after last dose; format: functional, organism-based; settings: HepG2 2.2.15, 24 h
Summary of the method: (§1)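 Confluent 2.2.15 cells (HepG2 line chronically producing HBV) in 96-well culture; nine consecutive daily doses of compound. HBV DNA (extracellular virion or intracellular replication intermediates) quantified by blot hybridization 24 hr after the last dose. Cytotoxicity measured by neutral red uptake 24 hr after the last dose.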

[3] = tested on: Hepatitis B virus; assay: Antiviral activity against Hepatitis B virus infected in human HepG2(2.2.15) cells assessed as decrease in intracellular viral DNA measured 24 hrs after last dose; format: functional, organism-based; settings: HepG2 2.2.15, 24 h; summary of the method: as §1
[4] = Selectivity index, ratio CC50 for human HepG2(2.2.15) cells to EC90 for decrease in extracellular viral DNA in Hepatitis B virus infected human HepG2(2.2.15) cells; format: toxicity; settings: read-out: Selectivity Index
Summary of the method: (§2)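 Ratio of CC50 to EC90 in confluent 2.2.15 cells treated with nine consecutive daily doses. Both read 24 hr after the last dose. CC50 = concentration halving neutral red uptake versus untreated cultures. EC values were run in triplicate.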

[5] = Selectivity index, ratio CC50 for human HepG2(2.2.15) cells to EC90 for decrease in intracellular viral DNA in Hepatitis B virus infected human HepG2(2.2.15) cells; format: toxicity, cell-based; settings: read-out: Selectivity Index; summary of the method: as §2
[6] = tested on: Plasma; assay: Metabolic stability in human plasma after 1 hr; format: ADME, cell-free
Summary of the method: (§3)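 Incubated 1 hour in human whole blood or plasma, then stability assessed.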

[7] = Protein binding in plasma; format: ADME, cell-free; settings: read-out: PPB
[8] = Metabolic stability in human liver S9 fraction assessed as compound remaining after 60 mins; format: ADME, subcellular; settings: read-out: Stability
Summary of the method: (§4)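 Incubated 60 minutes with human liver microsomes or S9 fraction; read-out is percent of parent compound remaining.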

[9] = Metabolic stability in human liver microsomes assessed as compound remaining after 60 mins; format: ADME, Microsome; settings: read-out: Stability; summary of the method: as §4
[10] = tested on: Blood; assay: Metabolic stability in human blood after 1 hr; format: ADME, tissue-based; summary of the method: as §3
[11] = Inhibition of CYP450; format: ADME
Summary of the method: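 Screened for inhibition against a panel of 14 CYP isozymes.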

[12] = tested on: Plasma; assay: Metabolic stability in human plasma assessed as plasma esterase-induced compound deacetylation; format: ADME, cell-free
[13] = tested on: Plasma; assay: Protein binding in human plasma; format: ADME, cell-free

O=C(Nc1nccs1)c1ccccc1O
CC50 [1]: 16 µM | EC50 [2]: > 10 µM | EC90 [2]: > 10 µM

CS(=O)(=O)c1cnc(NC(=O)c2ccccc2O)s1
EC50 [3]: > 10 µM | CC50 at 24 h [1]: > 100 µM | EC50 [2]: > 10 µM | EC90 [2]: > 10 µM

O=C(Nc1ncc(Cl)s1)c1ccccc1O
EC50 [3]: 1 µM | EC90 [3]: 2.9 µM | selectivity ratio [4]: 43 | selectivity ratio [5]: 13 | CC50 [1]: 38 µM | EC50 [2]: 0.33 µM | EC90 [2]: 0.89 µM

Cc1ccc(O)c(C(=O)Nc2ncc(Cl)s2)c1
Stability [6]: Stable | EC50 [3]: 0.9 µM | EC90 [3]: 2 µM | selectivity ratio [4]: > 120 | fraction unbound [7]: < 0.01 | remaining at 1 h [8]: 6% | remaining at 1 h [9]: 16% | Stability [10]: Stable | selectivity ratio [5]: > 51 | inhibition (INH) [11]: Not Active | CC50 at 24 h [1]: 100 µM | EC50 [2]: 0.33 µM | EC90 [2]: 0.83 µM

Cc1cccc(C(=O)Nc2ncc(Cl)s2)c1O
EC50 [3]: > 10 µM | EC90 [3]: > 10 µM | CC50 [1]: 100 µM | EC50 [2]: > 10 µM | EC90 [2]: > 10 µM

Cc1ccc(C(=O)Nc2ncc(Cl)s2)c(O)c1
EC50 [3]: 2.7 µM | EC90 [3]: 6.3 µM | selectivity ratio [4]: > 30 | selectivity ratio [5]: > 16 | CC50 at 24 h [1]: 100 µM | EC50 [2]: 1 µM | EC90 [2]: 3.3 µM

Cc1cccc(C(=O)Nc2ncc(Br)s2)c1O
EC50 [3]: 7.6 µM | EC90 [3]: 22 µM | selectivity ratio [4]: > 11 | selectivity ratio [5]: > 4.5 | CC50 at 24 h [1]: > 100 µM | EC50 [2]: 3.5 µM | EC90 [2]: 9 µM

O=C(Nc1ncc(Br)s1)c1ccccc1O
EC50 [3]: 2.9 µM | EC90 [3]: 8.7 µM | selectivity ratio [4]: > 25 | selectivity ratio [5]: > 12 | CC50 at 24 h [1]: > 100 µM | EC50 [2]: 1.2 µM | EC90 [2]: 4 µM

O=C(Nc1ncc(F)s1)c1ccccc1O
selectivity ratio [4]: 4.3 | CC50 [1]: 51 µM | EC50 [2]: 3.1 µM | EC90 [2]: 12 µM

O=C(Nc1ncc(Br)s1)c1cccc(Cl)c1O
EC50 [3]: 0.59 µM | EC90 [3]: 3.9 µM | selectivity ratio [4]: 15 | selectivity ratio [5]: 7.7 | CC50 [1]: 30 µM | EC50 [2]: 0.32 µM | EC90 [2]: 2 µM

O=C(Nc1ncc(Br)s1)c1ccc(F)cc1O
selectivity ratio [4]: 2.1 | CC50 [1]: 12 µM | EC50 [2]: 2.1 µM | EC90 [2]: 5.6 µM

O=C(Nc1ncc(Br)s1)c1cc(Cl)ccc1O
EC50 [3]: 3.5 µM | EC90 [3]: 11 µM | selectivity ratio [4]: 41 | selectivity ratio [5]: 4.1 | CC50 [1]: 45 µM | EC50 [2]: 0.21 µM | EC90 [2]: 1.1 µM

O=C(Nc1ncc(-c2ccc(Cl)cc2)s1)c1ccccc1O
EC50 [3]: > 10 µM | EC90 [3]: > 10 µM | CC50 at 24 h [1]: > 100 µM | EC50 [2]: > 10 µM | EC90 [2]: > 10 µM

Cc1cccc(C(=O)Nc2nc(-c3ccccc3)cs2)c1O
EC50 [3]: 7.8 µM | EC90 [3]: 30 µM | selectivity ratio [4]: > 137 | selectivity ratio [5]: 3.3 | CC50 at 24 h [1]: > 100 µM | EC50 [2]: 0.22 µM | EC90 [2]: 0.73 µM

O=C(Nc1nc(-c2ccccc2)cs1)c1cccc(Cl)c1O
selectivity ratio [4]: > 166 | CC50 at 24 h [1]: > 100 µM | EC50 [2]: 0.15 µM | EC90 [2]: 0.6 µM

CC(=O)Nc1cnc(NC(=O)c2ccccc2O)s1
EC50 [3]: > 10 µM | EC90 [3]: > 10 µM | CC50 at 24 h [1]: > 100 µM | EC50 [2]: > 10 µM | EC90 [2]: > 10 µM

CS(=O)(=O)c1csc(NC(=O)c2ccccc2O)n1
CC50 at 24 h [1]: > 100 µM | EC50 [2]: > 10 µM | EC90 [2]: > 10 µM

N#Cc1cnc(NC(=O)c2ccccc2O)s1
EC50 [3]: 5.5 µM | EC90 [3]: 14 µM | selectivity ratio [4]: > 11 | selectivity ratio [5]: > 7.1 | CC50 at 24 h [1]: > 100 µM | EC50 [2]: 3.2 µM | EC90 [2]: 9.4 µM

COC(=O)c1cnc(NC(=O)c2ccccc2O)s1
CC50 [1]: 15 µM | EC50 [2]: > 10 µM | EC90 [2]: > 10 µM

O=C(Nc1ncc(C(F)(F)F)s1)c1ccccc1O
EC50 [3]: 9.1 µM | EC90 [3]: 27 µM | selectivity ratio [4]: > 9.1 | selectivity ratio [5]: > 3.7 | CC50 at 24 h [1]: > 100 µM | EC50 [2]: 3.8 µM | EC90 [2]: 11 µM

CCOC(=O)Oc1ccccc1C(=O)Nc1ncc([N+](=O)[O-])s1
EC50 [3]: 0.54 µM | EC90 [3]: 1.8 µM | selectivity ratio [4]: 13 | selectivity ratio [5]: 5.5 | CC50 [1]: 9.9 µM | EC50 [2]: 0.21 µM | EC90 [2]: 0.69 µM

CC(C)c1cnc(NC(=O)c2ccccc2O)s1
EC50 [3]: > 10 µM | EC90 [3]: > 10 µM | CC50 at 24 h [1]: > 100 µM | EC50 [2]: > 10 µM | EC90 [2]: > 10 µM

CC(=O)Oc1ccccc1C(=O)Nc1ccc(Br)cc1
EC50 [3]: 2.1 µM | EC90 [3]: 6.8 µM | selectivity ratio [4]: > 33 | selectivity ratio [5]: > 15 | CC50 at 24 h [1]: > 100 µM | EC50 [2]: 0.76 µM | EC90 [2]: 3 µM

Cc1cc([N+](=O)[O-])c(Cl)cc1NC(=O)c1ccccc1O
EC50 [3]: 0.66 µM | EC90 [3]: 1.7 µM | selectivity ratio [4]: 122 | selectivity ratio [5]: 52 | CC50 [1]: 89 µM | EC50 [2]: 0.28 µM | EC90 [2]: 0.73 µM

CC(=O)Oc1ccccc1C(=O)Nc1cc(C(F)(F)F)cc(C(F)(F)F)c1
selectivity ratio [4]: > 7.1 | CC50 at 24 h [1]: > 100 µM | EC50 [2]: 3.8 µM | EC90 [2]: 14 µM

CC(=O)Oc1ccccc1C(=O)Nc1ccc(I)cc1
EC50 [3]: 0.73 µM | EC90 [3]: 3.3 µM | selectivity ratio [4]: > 83 | selectivity ratio [5]: > 30 | CC50 at 24 h [1]: > 100 µM | EC50 [2]: 0.2 µM | EC90 [2]: 1.2 µM

O=C(Nc1ccc([N+](=O)[O-])cc1)c1ccccc1O
CC50 at 24 h [1]: > 100 µM | EC50 [2]: > 10 µM | EC90 [2]: > 10 µM

CC(=O)Oc1ccccc1C(=O)Nc1ccc(Cl)cc1
selectivity ratio [4]: 11 | CC50 at 24 h [1]: > 100 µM | EC50 [2]: 3.5 µM | EC90 [2]: 9.7 µM

O=C(Nc1ccc(Cl)cc1)c1ccccc1O
CC50 at 24 h [1]: > 100 µM | EC50 [2]: > 10 µM | EC90 [2]: > 10 µM

O=C(Nc1cc(C(F)(F)F)ccc1Cl)c1ccccc1O
CC50 at 24 h [1]: > 100 µM | EC50 [2]: 3.7 µM | EC90 [2]: 13 µM

O=C(Nc1nc(-c2ccccc2)cs1)c1ccccc1O
selectivity ratio [4]: 1 | CC50 [1]: 22 µM | EC50 [2]: 5.6 µM | EC90 [2]: 21 µM

O=C(Nc1ccc([N+](=O)[O-])cc1Cl)c1cc(Cl)ccc1O [NICLOSAMIDE]
CC50 at 24 h [1]: > 100 µM | EC90 [2]: > 10 µM

CC(=O)Oc1ccccc1C(=O)Nc1ncc([N+](=O)[O-])s1 [NITAZOXANIDE]
EC50 [3]: 0.59 µM | t1/2 [12]: 6 min | PPB [13]: > 95% | CC50 at 24 h [1]: > 100 µM | EC50 [2]: 0.12 µM

O=C(Nc1ncc([N+](=O)[O-])s1)c1ccccc1O [TIZOXANIDE]
EC50 [3]: 0.46 µM | EC90 [3]: 1.2 µM | selectivity ratio [4]: > 172 | selectivity ratio [5]: > 83 | PPB [13]: > 95% | CC50 at 24 h [1]: > 100 µM | EC50 [2]: 0.15 µM | EC90 [2]: 0.58 µM
